Measured values as given in PMC3165084 (Leukemia, 2011).

What was measured:
[1] = Plasma pharmacokinetics of tipifarnib, LCMS/MS, non-compartmental analysis; format: in vivo, human
[2] = system: myeloid and lymphoid leukemias; conditions: ref [2], cited from earlier work
[3] = system: acute myeloid leukemia (AML); assay: Phase 1 dose escalation: clinical response; format: in vivo, human
How it was run: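 Bone marrow aspiration and biopsy were done within two weeks before therapy and repeated on days 26–28 of each 28-day cycle. Blood counts were taken at least weekly. Response was scored by International Working Group criteria. Intra-patient escalation was allowed if no CR after cycle 1. Patients without PR or clinical improvement after 6 cycles were deemed treatment failures.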

[4] = system: previously untreated AML or MDS; conditions: 600 mg bid, 21 day schedule, older patients with previously untreated AML or MDS; ref [5]; cited from earlier work

Cn1cncc1[C@@](N)(c1ccc(Cl)cc1)c1ccc2c(c1)c(-c1cccc(Cl)c1)cc(=O)n2C [tipifarnib, Tipifarnib]
AUC(0-t) ([1]; human, plasma, oral, 1200 mg, AUC12h, high, Day 5, 1200 mg bid, plasma): 14200 ng·h/mL | AUC(0-t) ([1]; human, plasma, oral, 1200 mg, AUC12h, low, Day 1, 1200 mg, plasma): 3240 ng·h/mL | AUC(0-t) ([1]; human, plasma, oral, 1200 mg, AUC12h, low, Day 5, 1200 mg bid, plasma): 4620 ng·h/mL | AUC(0-t) ([1]; human, plasma, oral, 1200 mg, AUC12h, median, Day 1, 1200 mg, plasma): 4740 ng·h/mL | AUC(0-t) ([1]; human, plasma, oral, 1200 mg, AUC12h, median, Day 5, 1200 mg bid, plasma): 7370 ng·h/mL | Cmax ([1]; human, plasma, oral, 1200 mg, Cmax, high, Day 1, 1200 mg, plasma): 3160 ng/mL | Cmax ([1]; human, plasma, oral, 1200 mg, Cmax, high, Day 5, 1200 mg bid, plasma): 2500 ng/mL | Cmax ([1]; human, plasma, oral, 1200 mg, Cmax, low, Day 1, 1200 mg, plasma): 404 ng/mL | Cmax ([1]; human, plasma, oral, 1200 mg, Cmax, low, Day 5, 1200 mg bid, plasma): 762 ng/mL | Cmax ([1]; human, plasma, oral, 1200 mg, Cmax, median, Day 1, 1200 mg, plasma): 906 ng/mL | Cmax ([1]; human, plasma, oral, 1200 mg, Cmax, median, Day 5, 1200 mg bid, plasma): 1210 ng/mL | concentration at 5 day ([1]; human, plasma, oral, 1200 mg, Cmin, high, Day 5, 1200 mg bid, plasma): 283 ng/mL | concentration at 5 day ([1]; human, plasma, oral, 1200 mg, Cmin, low, Day 5, 1200 mg bid, plasma): 97 ng/mL | concentration at 5 day ([1]; human, plasma, oral, 1200 mg, Cmin, median, Day 5, 1200 mg bid, plasma): 166 ng/mL | Tmax ([1]; human, plasma, oral, 1200 mg, high, Day 1, 1200 mg, plasma): 3 h | Tmax ([1]; human, plasma, oral, 1200 mg, high, Day 5, 1200 mg bid, plasma): 5 h | Tmax ([1]; human, plasma, oral, 1200 mg, low, Day 1, 1200 mg, plasma): 2 h | Tmax ([1]; human, plasma, oral, 1200 mg, low, Day 5, 1200 mg bid, plasma): 1 h | Tmax ([1]; human, plasma, oral, 1200 mg, median, Day 1, 1200 mg, plasma): 2.1 h | Tmax ([1]; human, plasma, oral, 1200 mg, median, Day 5, 1200 mg bid, plasma): 3 h | AUC(0-t) ([1]; human, plasma, oral, 1400 mg, AUC12h, high, Day 1, 1400 mg, plasma): 18700 ng·h/mL | AUC(0-t) ([1]; human, plasma, oral, 1400 mg, AUC12h, high, Day 5, 1400 mg bid, plasma): 25600 ng·h/mL | AUC(0-t) ([1]; human, plasma, oral, 1400 mg, AUC12h, low, Day 1, 1400 mg, plasma): 8950 ng·h/mL | AUC(0-t) ([1]; human, plasma, oral, 1400 mg, AUC12h, low, Day 5, 1400 mg bid, plasma): 8710 ng·h/mL | AUC(0-t) ([1]; human, plasma, oral, 1400 mg, AUC12h, median, Day 1, 1400 mg, plasma): 13800 ng·h/mL | AUC(0-t) ([1]; human, plasma, oral, 1400 mg, AUC12h, median, Day 5, 1400 mg bid, plasma): 17100 ng·h/mL | Cmax ([1]; human, plasma, oral, 1400 mg, Cmax, high, Day 1, 1400 mg, plasma): 4240 ng/mL | Cmax ([1]; human, plasma, oral, 1400 mg, Cmax, high, Day 5, 1400 mg bid, plasma): 3890 ng/mL | Cmax ([1]; human, plasma, oral, 1400 mg, Cmax, low, Day 1, 1400 mg, plasma): 1690 ng/mL | Cmax ([1]; human, plasma, oral, 1400 mg, Cmax, low, Day 5, 1400 mg bid, plasma): 1370 ng/mL | Cmax ([1]; human, plasma, oral, 1400 mg, Cmax, median, Day 1, 1400 mg, plasma): 3920 ng/mL | Cmax ([1]; human, plasma, oral, 1400 mg, Cmax, median, Day 5, 1400 mg bid, plasma): 2630 ng/mL | concentration at 12 h ([1]; human, plasma, oral, 1400 mg, Cmin, high, Day 1, 1400 mg, plasma): 329 ng/mL | concentration at 5 day ([1]; human, plasma, oral, 1400 mg, Cmin, high, Day 5, 1400 mg bid, plasma): 781 ng/mL | concentration at 5 day ([1]; human, plasma, oral, 1400 mg, Cmin, low, Day 5, 1400 mg bid, plasma): 170 ng/mL | concentration at 5 day ([1]; human, plasma, oral, 1400 mg, Cmin, median, Day 5, 1400 mg bid, plasma): 476 ng/mL | Tmax ([1]; human, plasma, oral, 1400 mg, high, Day 1, 1400 mg, plasma): 3.2 h | Tmax ([1]; human, plasma, oral, 1400 mg, high, Day 5, 1400 mg bid, plasma): 5 h | Tmax ([1]; human, plasma, oral, 1400 mg, low, Day 1, 1400 mg, plasma): 2 h | Tmax ([1]; human, plasma, oral, 1400 mg, low, Day 5, 1400 mg bid, plasma): 3 h | Tmax ([1]; human, plasma, oral, 1400 mg, median, Day 1, 1400 mg, plasma): 3.1 h | Tmax ([1]; human, plasma, oral, 1400 mg, median, Day 5, 1400 mg bid, plasma): 4 h | AUC(0-t) ([1]; human, plasma, oral, median AUC12h, remaining patients, day 1): 7580 ng·h/mL | AUC(0-t) ([1]; human, plasma, oral, median AUC12h, remaining patients, day 5): 4320 ng·h/mL | AUC(0-t) ([1]; human, plasma, oral, median AUC12h, two patients with decreased blasts, day 1): 16300 ng·h/mL | AUC(0-t) ([1]; human, plasma, oral, median AUC12h, two patients with decreased blasts, day 5): 13200 ng·h/mL | Cmax ([1]; human, plasma, oral, median Cmax, remaining patients, day 1): 1290 ng/mL | Cmax ([1]; human, plasma, oral, median Cmax, remaining patients, day 5): 881 ng/mL | Cmax ([1]; human, plasma, oral, median Cmax, two patients with decreased blasts, day 1): 2440 ng/mL | Cmax ([1]; human, plasma, oral, median Cmax, two patients with decreased blasts, day 5): 2550 ng/mL | fold higher median AUC and Cmax in the two patients with decreased blasts vs median of the non-responders ([1]; on both day 1 and day 5): 2–3 fold | pharmacokinetic behavior (dose linearity) ([1]; present data taken together with earlier studies): linear up to doses as high as 1400 mg bid | response at lowest dose level ([2]; 100 mg bid, 21-day continuous dosing): a CR at the lowest dose level | overall response rate ([2]; 34 patients, 21-day continuous dosing schedule): 29% | Responses ([3]; 800 mg bid): 1 CMML patient cleared leukemic blasts | marrow blasts, change ([3]; 800 mg bid, one patient, over 3 cycles): from 36% to 10% | Responses ([3]; 1000 mg bid): 1 CR went to transplant | Responses ([3]; 1200 mg bid): 2 CRs, 1 marrow response (from 50%-7% blasts) | duration of CR ([3]; 1200 mg bid, individual CR patients): one month | Responses ([3]; 1400 mg bid): minor responses | decrease of bone marrow blasts ([3]; 1400 mg bid, two patients): ≥ 50% | complete remissions (CR) seen ([3]; all dose levels, 44 patients, 1000 mg and 1200 mg bid): 3 | complete responses in expansion group ([3]; expansion group, 7 patients at MTD 1200 mg bid): no complete responses | formal responses ([3]; lower dose levels (below 1000 mg bid)): No formal responses | partial response, patients [4]: 10%
